Common to all, as to format: functional
Test [1] has as its system Melanocyte-stimulating hormone receptor. The test is described as follows: In vitro potency of compound to stimulate melanosome dispersion in frog (Rana pipiens) skin relative to alpha-MSH.
A further test has as its system lizard. As to the kind of experiment: In vitro potency of compound to stimulate melanosome dispersion in lizard skin relative to alpha-MSH. In short, it runs like this:
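Isolated Anolis carolinensis lizard skins were scored in vitro for melanosome dispersion (darkening) across the entire dose-response range. Relative potency is the ratio of the α-MSH concentration giving 50% response to the peptide concentration giving 50% response.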

A short description of test [2]: In vitro potency of compound to stimulate adenylate cyclase activity in melanoma cells relative to alpha-MSH. The essentials: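 Particulate membranes from Cloudman S-91 mouse melanoma tumors grown in DBA/2J mice were used as a cell-free system, 56 μg of protein per assay. Adenylate cyclase activity was measured as conversion of [α-³²P]ATP to [³²P]cAMP, with cAMP isolated by the Salomon method. Full dose-response curves were run in triplicate. Potency is relative to α-MSH: concentration of α-MSH at 50% response divided by that of the peptide.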

On to `CCCC[C@H](NC(C)=O)C(=O)N[C@@H](CCC(=O)O)C(=O)N[C@@H](Cc1c[nH]cn1)C(=O)N[C@@H](Cc1ccccc1)C(=O)N[C@@H](CCCN=C(N)N)C(=O)N[C@@H](Cc1c[nH]c2ccccc12)C(=O)NCC(N)=O`, for which the values for the Potency (in test [1]; with lizard; in test [2]) were 0.002, 0.06 and 0.09, respectively.
The corresponding values for `CCCC[C@H](NC(C)=O)C(=O)N[C@@H](CCC(=O)O)C(=O)N[C@@H](Cc1c[nH]cn1)C(=O)N[C@H](Cc1ccccc1)C(=O)N[C@@H](CCCN=C(N)N)C(=O)N[C@@H](Cc1c[nH]c2ccccc12)C(=O)NCC(N)=O` are 0.02, 10 and 7.7.
In the case of `CSCC[C@H](N)C(=O)N[C@@H](CCC(=O)O)C(=O)N[C@@H](Cc1c[nH]cn1)C(=O)N[C@@H](Cc1ccccc1)C(=O)N[C@@H](CCCN=C(N)N)C(=O)N[C@@H](Cc1c[nH]c2ccccc12)C(=O)NCC(=O)O`, the Potency turned out to be 1e-05 in test [1] and 4e-05 in the test on lizard.
Consider `CSCC[C@H](NC(C)=O)C(=O)N[C@@H](CCC(=O)O)C(=O)N[C@@H](Cc1c[nH]cn1)C(=O)N[C@@H](Cc1ccccc1)C(=O)N[C@@H](CCCN=C(N)N)C(=O)N[C@@H](Cc1c[nH]c2ccccc12)C(=O)NCC(N)=O`, for which the values for the Potency (in test [1]; in the test on lizard) were 0.0003 and 0.004, respectively.
For the compound Ac-YEHFRWG-NH2, the Potency in test [1] worked out at 0.0002; with lizard, 0.0006; in test [2] it was 0.001.

The record behind these values is ChEMBL document CHEMBL1122123 (1982).
